An excerpt weighted towards active compounds, which were near 6.8% of everything screened.
PHOSPHO1 block: PubChem AID 1565; Phosphoethanolamine/phosphocholine phosphatase (Homo sapiens), Q8TCT1; recombinant PHOSPHO1, absorbance phosphatase assay; inhibition, % at 13.3 µM; 290,000 compounds, 1.1% hits; in the data active = inhibition above about 60%
Target sequence (Q8TCT1 whole entry, looked up): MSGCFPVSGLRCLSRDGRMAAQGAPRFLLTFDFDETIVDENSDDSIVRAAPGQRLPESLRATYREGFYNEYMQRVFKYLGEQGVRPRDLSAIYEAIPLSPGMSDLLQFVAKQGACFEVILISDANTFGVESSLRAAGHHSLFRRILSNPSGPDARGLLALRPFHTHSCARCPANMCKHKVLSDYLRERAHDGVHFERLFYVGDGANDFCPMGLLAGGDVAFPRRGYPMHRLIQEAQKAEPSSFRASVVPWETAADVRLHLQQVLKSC
ALR inh: inhibitors of human ALR sulfhydryl oxidase, primary screen, biochemical, H2O2 detection, HRP-luminol luminescence, single point; FAD-linked sulfhydryl oxidase ALR (Homo sapiens), P55789; purified ALR, DTT oxidation; inhibition, % (no concentration beside the values); 290,000 compounds, 3.8% hits; AID 485317, 2010;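 active = mean replicate inhibition above about 79%, with every replicate also reaching it, limit read from the data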
Target sequence (P55789 whole entry, looked up): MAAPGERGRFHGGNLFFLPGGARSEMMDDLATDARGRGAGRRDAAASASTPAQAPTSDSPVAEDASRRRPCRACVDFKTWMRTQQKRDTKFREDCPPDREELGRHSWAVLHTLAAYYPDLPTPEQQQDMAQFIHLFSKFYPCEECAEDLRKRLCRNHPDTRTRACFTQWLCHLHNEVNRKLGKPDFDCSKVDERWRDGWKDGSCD
HCV core dimer: inhibitors of HCV core protein dimerization, primary screen, biochemical, TR-FRET, high-throughput; TR-FRET GST/Flag-core106 dimerization, 1536-well; inhibition, % at 5 µM; 300,000 compounds, 0.33% hits;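 active = inhibition above the mean of all tested compounds plus 3 SD, set per screening campaign, cut at about 45% in these data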
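test system = GST/Flag-tagged HCV core106 proteins | probe or stimulus = Eu donor and XL665 acceptor anti-tag antibodies | times = compound-protein-antibody incubation 4 h at 22.5 °C | signal = TR-FRET, excitation 340 nm, emission 617 and 671 nm | measure = percent inhibition of core106 dimerization signal | controls = wells lacking GST-core106 and wells with excess unlabelled core106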
HSF1 inhib: HSF1 inhibitors in luciferase reporter cells, primary screen, cell-based, NIH3T3, luminescence. NIH3T3-HGL HSE-luciferase, MG132-induced, luminescence 8 h; stronger effect = lower value. activity change, negative = inhibition, % at 7.5 µM (by protocol). 300,000 compounds, 0.77% hits;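 active = more than half of replicate wells show activity change below -50%, luminescence cut by over half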;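 note: luciferase reports HSF-1 transcriptional activity via heat shock element; 0% = median of DMSO wells and -100% = zero luminescence signal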
AI-2 QS mod: Vibrio harveyi AI-2 quorum sensing modulators, primary screen, JMH597 strain, luminescence/OD600 ratio; AID 2094, 2009; activity change, % at 7.5 µM; Vibrio harveyi JMH597 AI-2 luminescence/OD600 ratio, 9 h; stronger effect = lower value; strain lacks LuxN and CqsS sensors; 0 = neutral-control median; 300,000 compounds, 0.4% hits; in the data active = activity change below about -75%, passing the limit was not always enough;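 note: luminescence divided by OD600 gain over 9 h not by final OD600 alone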
HSF1 activator: HSF-1 activators, primary screen, NIH3T3-HGL cells, MG132 stress, luminescence, single point; NIH3T3-HGL HSF-1 luciferase reporter, 8 h; 100% = twice DMSO control signal; activation, % at 9 µM; 300,000 compounds, 1.7% hits;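 active = mean replicate activation of at least 50% with a set share of replicates each reaching 50%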;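 note: 0% = median of the neutral control wells and 100% = twice that signal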
The depositor's hits bear a star.

What do the screens show for `CN(C)C(=O)CSc1cccc2cccnc12`?
PHOSPHO1 block: 71*; ALR inh: -8; HCV core dimer: -2; HSF1 inhib: 5; AI-2 QS mod: 2; HSF1 activator: -14

Results for COC(=O)c1ccc(NC(=S)Nc2ccccc2)cc1 ?
PHOSPHO1 block: 17; ALR inh: 1; HCV core dimer: -3; HSF1 inhib: -17; AI-2 QS mod: 9; HSF1 activator: -27

Results for C[C@H](NC(=O)N1CCn2c1nc1ccccc12)C(=O)NCc1ccc2c(c1)OCO2 ?
PHOSPHO1 block: 26; ALR inh: -3; HCV core dimer: -4; HSF1 inhib: 22; AI-2 QS mod: -21; HSF1 activator: 40

What do the screens show for `COc1ccc(-c2nc(CS(=O)CC(=O)NC3CCCCC3)c(C)o2)cc1OC` (configuration not stated)?
PHOSPHO1 block: 13; ALR inh: 99*; HCV core dimer: 1; HSF1 inhib: 32; AI-2 QS mod: 35; HSF1 activator: 47

Results for C#CCNC(=O)C1=C[C@@H](C)[C@H](CCCO)[C@@H](OCC)O1 ?
ALR inh: -7; HCV core dimer: -4; HSF1 inhib: 1; AI-2 QS mod: 8; HSF1 activator: -1

How did Cc1ccc(C(=O)Nc2ccc(C(=O)N3CCCCC3)cc2)o1 do in these assays?
PHOSPHO1 block: 24; ALR inh: -1; HCV core dimer: 1; HSF1 inhib: -3; AI-2 QS mod: -39; HSF1 activator: 7

Results for COc1cccc(/C=C2/CCC(CN(C)C)C2=O)c1 (configuration not stated) ?
HSF1 inhib: -22; HSF1 activator: -22

Results for COc1ccc(NC(=O)c2cccc(N3C(=O)C4C5C=CC(C6CC56)C4C3=O)c2)cc1 (configuration not stated) ?
PHOSPHO1 block: 23; ALR inh: -2; HCV core dimer: 5; HSF1 inhib: -7; AI-2 QS mod: 17; HSF1 activator: 1

How did Cc1ccc(/C=N/NC(=O)CSc2nc3ccccc3n2C)s1 do in these assays?
PHOSPHO1 block: 4; ALR inh: 89*; HCV core dimer: 0; HSF1 inhib: -1; AI-2 QS mod: 12; HSF1 activator: 3

How did O=c1[nH]c2ccccc2nc1/C=C/c1ccccc1 do in these assays?
PHOSPHO1 block: 28; ALR inh: -5; HCV core dimer: 0; HSF1 inhib: 62; AI-2 QS mod: 5; HSF1 activator: 99*

How did CCOc1ccc(N(CC(=O)Nc2c(C)n(C)n(-c3ccccc3)c2=O)S(=O)(=O)c2ccc(F)cc2)cc1 do in these assays?
PHOSPHO1 block: 51; ALR inh: -3; HSF1 inhib: -3; AI-2 QS mod: 12; HSF1 activator: -10

How did Cn1cc([N+](=O)[O-])c(C(=O)Nc2nccs2)n1 do in these assays?
PHOSPHO1 block: 36; ALR inh: -52; HCV core dimer: 7; HSF1 inhib: 49; AI-2 QS mod: 27; HSF1 activator: 77*

Results for O=[N+]([O-])c1ccc(-c2nc(C(Cl)Cl)c3ccccc3n2)cc1 ?
PHOSPHO1 block: 28; ALR inh: -13; HCV core dimer: -2; HSF1 inhib: 65; AI-2 QS mod: 28; HSF1 activator: 115*

What do the screens show for `O=C(CCCN1C(=O)/C(=C\c2ccccc2)SC1=S)Nc1ccc(C(=O)O)cc1`?
PHOSPHO1 block: 26; ALR inh: 2; HCV core dimer: 0; HSF1 inhib: -6; AI-2 QS mod: 0; HSF1 activator: -2

How did NC(=O)SCC(=O)Nc1cccc(Cl)c1 do in these assays?
PHOSPHO1 block: 31; ALR inh: 99*; HCV core dimer: -7; HSF1 inhib: 8; AI-2 QS mod: 49; HSF1 activator: 28

Results for COc1ccccc1-c1nnc(SC2CCc3ccccc3NC2=O)s1 (configuration not stated) ?
PHOSPHO1 block: -1; ALR inh: -11; HCV core dimer: -20; HSF1 inhib: -52*; AI-2 QS mod: 13; HSF1 activator: -63

How did C=CCOc1ccc(C(c2c(C)n(C)n(-c3ccccc3)c2=O)c2c(C)n(C)n(-c3ccccc3)c2=O)cc1 do in these assays?
PHOSPHO1 block: 6; ALR inh: -1; HCV core dimer: 15; HSF1 inhib: -85*; AI-2 QS mod: 37; HSF1 activator: -87

Results for CCCCOC(=O)Oc1ccc2c(=O)c(Oc3cc(C)cc(C)c3)coc2c1 ?
PHOSPHO1 block: -2; ALR inh: -2; HCV core dimer: 15; HSF1 inhib: -1; AI-2 QS mod: 15; HSF1 activator: 12

Results for COCCN1CSC(=S)N(Cc2ccco2)C1 ?
PHOSPHO1 block: 94*; ALR inh: 38; HCV core dimer: 3; AI-2 QS mod: 17

Results for Cc1cc(NC(=O)/C=C/c2ccccc2Cl)no1 ?
PHOSPHO1 block: 2; ALR inh: 12; HCV core dimer: 3; HSF1 inhib: 10; AI-2 QS mod: 19; HSF1 activator: 14

How did Cc1ccc(C(=O)O/N=C(\N)Cc2ccc([N+](=O)[O-])cc2)c(Cl)c1 do in these assays?
PHOSPHO1 block: 24; ALR inh: 7; HCV core dimer: -1; HSF1 inhib: 4; AI-2 QS mod: 24; HSF1 activator: -8

How did O=C(CSc1nnc(-c2cnccn2)n1Cc1ccco1)c1ccccc1 do in these assays?
PHOSPHO1 block: 90*; ALR inh: 87*; HCV core dimer: 5; HSF1 inhib: 1; AI-2 QS mod: 5; HSF1 activator: 3

Results for O=C(CCCC(=O)c1ccc(F)cc1)c1ccc(F)cc1 ?
PHOSPHO1 block: 48; ALR inh: -6; HCV core dimer: -1; HSF1 inhib: 50; AI-2 QS mod: -58; HSF1 activator: 81*

How did O=C1CCc2cc(S(=O)(=O)NC(Cc3ccccc3)C(=O)NC3CCCC3)ccc2N1 (configuration not stated) do in these assays?
PHOSPHO1 block: -12; ALR inh: 84*; HCV core dimer: -5; HSF1 inhib: 3; AI-2 QS mod: 20; HSF1 activator: 20

How did COc1ccc(-c2cc(C(=O)Nc3c(C)n(C)n(-c4ccccc4)c3=O)no2)cc1OC do in these assays?
PHOSPHO1 block: -5; ALR inh: 3; HCV core dimer: 3; HSF1 inhib: 6; AI-2 QS mod: 25; HSF1 activator: -6

How did O=C(NNC(=S)Nc1ccccc1)c1ccc2ncccc2c1 do in these assays?
PHOSPHO1 block: -103; ALR inh: 78*; HCV core dimer: -21; HSF1 inhib: 4; AI-2 QS mod: 22; HSF1 activator: 17
